Experimental data published in ChEMBL document CHEMBL1146084, “Discovery of orally efficacious melanin-concentrating hormone receptor-1 antagonists as antiobesity agents. Synthesis, SAR, and biological evaluation of bicyclo[3.1.0]hexyl ureas” (J Med Chem, 2006).

Experiments:
[1] = AUC (0-6h) in rat at 10 mg/kg, po; format: ADME, organism-based, Plasma; design: time < 6 hr, dose 10 mg/kg, route oral; settings: plasma
[2] = biological target: Melanin-concentrating hormone receptor 1 (Mus musculus) (UniProt Q8JZL2); assay: Receptor occupancy ex vivo by displacement of [125I]S36057 binding from MCHR1 in C57BL/6N mouse brain after 6 hrs at 30 mg/kg, po; format: functional, organism-based; design: dose 30 mg/kg
Sequence of Melanin-concentrating hormone receptor 1 (Mus musculus) (Q8JZL2 whole entry): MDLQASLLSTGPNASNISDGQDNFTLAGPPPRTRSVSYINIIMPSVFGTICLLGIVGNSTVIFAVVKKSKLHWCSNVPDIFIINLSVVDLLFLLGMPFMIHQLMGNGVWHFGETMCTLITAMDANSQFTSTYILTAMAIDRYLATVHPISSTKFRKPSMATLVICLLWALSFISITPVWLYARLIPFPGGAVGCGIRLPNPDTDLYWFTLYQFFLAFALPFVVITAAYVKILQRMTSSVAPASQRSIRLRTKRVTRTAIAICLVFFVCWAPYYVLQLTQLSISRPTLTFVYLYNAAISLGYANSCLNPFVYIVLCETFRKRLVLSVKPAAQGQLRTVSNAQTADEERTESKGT
Summary of the method: (§1)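 Male C57Bl/6NCrl:BR mice given vehicle (HPβCD) or compound orally; killed by CO2 at 6 or 24 h post-dose (chronic studies: 24 h after last daily dose, n = 3/group). 16 µm frozen caudate putamen sections incubated 30 min at room temperature with 700 pM [125I]-S36057 in MCH-R1 binding buffer; 1 µM MCH defines nonspecific binding. Phosphorimager quantitation; % inhibition versus vehicle.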

[3] = biological target: T1, Melanin-concentrating hormone receptor 1 (Homo sapiens, UniProt Q99705); assay: Displacement of [125I]MCH from human MCHR1 expressed in CHO cell; format: cell-based
T1 sequence (Q99705 whole entry): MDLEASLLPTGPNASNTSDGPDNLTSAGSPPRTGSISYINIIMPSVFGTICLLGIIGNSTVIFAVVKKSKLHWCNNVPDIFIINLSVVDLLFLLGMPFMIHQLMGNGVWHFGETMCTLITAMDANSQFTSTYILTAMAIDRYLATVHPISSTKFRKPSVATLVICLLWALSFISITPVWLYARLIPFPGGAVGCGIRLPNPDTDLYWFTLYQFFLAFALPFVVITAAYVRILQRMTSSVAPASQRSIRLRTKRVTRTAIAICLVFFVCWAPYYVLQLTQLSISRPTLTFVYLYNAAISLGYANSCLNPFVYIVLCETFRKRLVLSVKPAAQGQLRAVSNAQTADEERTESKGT

[4] = biological target: Melanin-concentrating hormone receptor 1 (Mus musculus) (UniProt Q8JZL2); assay: Receptor occupancy ex vivo by displacement of [125I]S36057 binding from MCHR1 in C57BL/6N mouse brain after 24 hrs at 30 mg/kg, po; format: functional, organism-based; design: dose 30 mg/kg; summary of the method: as §1
[5] = biological target: T1, Melanin-concentrating hormone receptor 1; assay: Inhibition of MCH-mediated calcium influx in CHO cells expressing human MCHR1 by FLIPR assay; format: functional, cell-based
Summary of the method: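 After two washes, treated with vehicle (buffer, 2% DMSO) or compound, then stimulated with 30 nM MCH; intracellular Ca²⁺ change read by FLIPR.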

| SMILES | AUC(0-t) at 6 h [1] | Activity [2] | Ki [3] | Activity [4] | Kb [5] |
| --- | --- | --- | --- | --- | --- |
| N#Cc1cccc([C@@]23CC[C@H](N(CCN4CCCC4)C(=O)Nc4cc(Cl)cc(Cl)c4)[C@@H]2C3)c1 | 1490 ng·h/mL | 69% | 15 nM |  |  |
| N#Cc1cccc(C2=CC(N(CCN3CCCC3)C(=O)Nc3cc(Cl)cc(Cl)c3)CC2)c1 (configuration not stated) |  |  | 605 nM |  |  |
| CN1CCN(CCN(C(=O)Nc2ccc(F)c(C(F)(F)F)c2)[C@@H]2CC[C@]3(c4cccc(C#N)c4)C[C@H]23)CC1 (relative stereo) | 1460 ng·h/mL | 53% |  |  |  |
| CN1CCN(CCCN(C(=O)Nc2ccc(F)c(C(F)(F)F)c2)[C@@H]2CC[C@]3(c4ccc(F)c(C#N)c4)C[C@H]23)CC1 (relative stereo) | 3080 ng·h/mL | 81% | 4 nM | 36% |  |
| CN1CCN(CCCN(C(=O)Nc2ccc(F)c(C(F)(F)F)c2)[C@@H]2CC[C@]3(c4ccc(C#N)c(F)c4)C[C@H]23)CC1 (relative stereo) | 1660 ng·h/mL | 100% | 3.5 nM | 6% |  |
| COc1cccc([C@]23CC[C@@H](N(CCCN4CCN(C)CC4)C(=O)Nc4ccc(F)c(C(F)(F)F)c4)[C@H]2C3)c1 (relative stereo) | 571 ng·h/mL | 73% | 2.9 nM | 0% | 8 nM |
| N#Cc1cccc([C@]23CC[C@@H](N(CCN4CCCCC4)C(=O)Nc4ccc(F)c(Cl)c4)[C@H]2C3)c1 (relative stereo) | 999 ng·h/mL | 57% |  |  |  |
| CN1CCN(CCCN(C(=O)Nc2ccc(F)c(C(F)(F)F)c2)[C@@H]2CC[C@]3(c4cccc(F)c4)C[C@H]23)CC1 (relative stereo) | 888 ng·h/mL | 85% | 2.3 nM | 10% |  |
| CN1CCN(CCCN(C(=O)Nc2ccc(F)c(Cl)c2)[C@H]2CC[C@@H](c3cccc(C#N)c3)C2)CC1 (relative stereo) |  |  | 2190 nM |  |  |
| N#Cc1ccc([C@]23CC[C@@H](N(CCCN4CCNCC4)C(=O)Nc4ccc(F)c(C(F)(F)F)c4)[C@H]2C3)cc1 (relative stereo) | 3470 ng·h/mL | 27% | 8 nM | 0% | 9 nM |
| N#Cc1cccc([C@]23CC[C@@H](N(CCN4CCCC4)C(=O)Nc4ccc(F)c(Cl)c4)[C@H]2C3)c1 (relative stereo) | 822 ng·h/mL |  |  |  |  |
| CC(C)CN1CCN(CCN(C(=O)Nc2ccc(F)c(C(F)(F)F)c2)[C@@H]2CC[C@]3(c4cccc(C#N)c4)C[C@H]23)CC1 (relative stereo) | 140 ng·h/mL | 40% |  |  |  |
| CN1CCN(CCCN(C(=O)Nc2ccc(F)c(Cl)c2)[C@@H]2CC[C@@H](c3cccc(C#N)c3)C2)CC1 (relative stereo) |  |  | 161 nM |  |  |
| N#Cc1cccc([C@]23CC[C@@H](N(CCN4CC[C@@H](O)C4)C(=O)Nc4ccc(F)c(Cl)c4)[C@H]2C3)c1 (stereo in doubt; (+)-23c) |  | 32% |  |  |  |
| N#Cc1cccc([C@]23CC[C@@H](N(CCN4CC[C@@H](O)C4)C(=O)Nc4ccc(F)c(Cl)c4)[C@H]2C3)c1 (stereo in doubt; (-)-23d) |  | 57% |  |  |  |

Second part, the compound after the results:

| AUC(0-t) at 6 h [1] | Activity [2] | Ki [3] | Activity [4] | Kb [5] | SMILES |
| --- | --- | --- | --- | --- | --- |
| 436 ng·h/mL |  |  |  |  | CN1CCN(CCCN(C(=O)Nc2ccc(F)c(Cl)c2)[C@@H]2CC[C@]3(c4cccc(Cl)c4)C[C@H]23)CC1 |
| 2740 ng·h/mL | 65% | 7 nM | 0% |  | CN1CCN(CCCN(C(=O)Nc2ccc(F)c(Cl)c2)[C@@H]2CC[C@]3(c4cc(F)cc(F)c4)C[C@H]23)CC1 (relative stereo) |
| 1610 ng·h/mL | 97% | 4.4 nM | 0% |  | CN1CCN(CCCN(C(=O)Nc2ccc(F)c(Cl)c2)[C@@H]2CC[C@]3(c4ccc(F)c(F)c4)C[C@H]23)CC1 (relative stereo) |
|  |  | 727 nM |  |  | CN1CCN(CCCN(C(=O)Nc2ccc(F)c(Cl)c2)[C@@H]2CC[C@]3(c4cccc(S(C)(=O)=O)c4)C[C@H]23)CC1 (relative stereo) |
| 438 ng·h/mL | 100% | 2.8 nM | 7% | 9 nM | COc1ccc([C@]23CC[C@@H](N(CCCN4CCN(C)CC4)C(=O)Nc4ccc(F)c(C(F)(F)F)c4)[C@H]2C3)cc1 (relative stereo) |
|  | 0% | 33 nM | 4% |  | Cc1cccc([C@]23CC[C@@H](N(CCCN4CCN(C)CC4)C(=O)Nc4ccc(F)c(Cl)c4)[C@H]2C3)c1 (relative stereo) |
| 2340 ng·h/mL | 8% | 9.3 nM |  |  | CN1CCN(CCCN(C(=O)Nc2ccc(F)c(Cl)c2)[C@@H]2CC[C@]3(c4ccc(S(C)(=O)=O)cc4)C[C@H]23)CC1 (relative stereo) |
| 504 ng·h/mL | 39% | 29 nM | 12% |  | CN1CCN(CCCN(C(=O)Nc2ccc(F)c(Cl)c2)[C@@H]2CC[C@]3(c4cccc(OC(F)(F)F)c4)C[C@H]23)CC1 (relative stereo) |
|  |  | 394 nM |  |  | CN1CCN(CCCN(C(=O)Nc2ccc(F)c(Cl)c2)[C@@H]2CC[C@]3(c4cccc(NS(C)(=O)=O)c4)C[C@H]23)CC1 (relative stereo) |
|  |  | 974 nM |  |  | CS(=O)(=O)c1ccc([C@]23CC[C@@H](N(CC4CCN(S(C)(=O)=O)CC4)C(=O)Nc4ccc(F)c(Cl)c4)[C@H]2C3)cc1 (relative stereo) |
| 2170 ng·h/mL | 100% | 1.8 nM | 29% | 15 nM | CN1CCN(CCCN(C(=O)Nc2ccc(F)c(C(F)(F)F)c2)[C@@H]2CC[C@]3(c4ccc(F)cc4)C[C@H]23)CC1 (relative stereo) |
|  | 25% | 13 nM | 12% |  | CN1CCN(CCCN(C(=O)Nc2ccc(F)c(Cl)c2)[C@@H]2CC[C@]3(c4ccsc4)C[C@H]23)CC1 (relative stereo) |
| 1130 ng·h/mL | 79% |  | 0% |  | CN1CCN(CCCN(C(=O)Nc2ccc(F)c(Cl)c2)[C@@H]2CC[C@]3(c4ccccc4)C[C@H]23)CC1 (relative stereo) |
| 722 ng·h/mL | 73% | 3.3 nM | 0% |  | CN1CCN(CCCN(C(=O)Nc2ccc(F)c(Cl)c2)[C@@H]2CC[C@]3(c4cccc(F)c4)C[C@H]23)CC1 (relative stereo) |
|  |  | 1620 nM |  |  | CS(=O)(=O)c1ccc([C@]23CC[C@@H](N(CCCN4CCCC4=O)C(=O)Nc4ccc(F)c(Cl)c4)[C@H]2C3)cc1 (relative stereo) |
|  | 37% | 10 nM | 17% |  | CN1CCN(CCCN(C(=O)Nc2ccc(F)c(Cl)c2)[C@@H]2CC[C@]3(c4cccc(N)c4)C[C@H]23)CC1 (relative stereo) |
|  | 18% |  | 0% |  | CC(=O)Nc1cccc([C@]23CC[C@@H](N(CCCN4CCN(C)CC4)C(=O)Nc4ccc(F)c(Cl)c4)[C@H]2C3)c1 (relative stereo) |
|  | 25% |  | 11% |  | CN1CCN(CCCN(C(=O)Nc2ccc(F)c(Cl)c2)[C@@H]2CC[C@]3(c4cccnc4)C[C@H]23)CC1 (relative stereo) |
